The sample as a whole holds a higher share of hits than the screen did.
PGC1a Ac signal: raises PGC1a acetylation signal in U2OS cells | U2OS PGC1a acetylation AlphaScreen, overnight | activation, % at 15.6 µM | 350,000 tested, 0.21% active | AID 651723;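 active means every replicate reaching activation of at least 50%, whatever the mean replicate activation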;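 further: hits raise the AlphaScreen acetylation signal above neutral controls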
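System: flag-PGC1a/GCN5 U2OS cells / Input: 7000 cells/well / Compound: single test concentration per compound / Incubation: overnight compound treatment, 37 °C / Technique: AlphaScreen on lysates with anti-acetyl-lysine antibody, acceptor and donor beads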
* marks the source's active call; other numbers are inactive results.

SMILES	PGC1a Ac signal
COc1cccc(C(=O)c2c[nH]c(C(=O)NCc3cccnc3)c2)c1	86*
CCC(=O)NC(c1cccs1)c1ccc2cccnc2c1O (stereo not drawn)	-47
Cc1noc(C)c1NC(=O)Nc1ccc2c(c1)C(=O)N([C@@H](C)CO)C[C@@H](C)[C@@H](CN(C)CC1CCCCC1)OCCCC[C@H](C)O2	-55
CCCN(C)C[C@H]1Oc2cc(C#Cc3ccc(OC)cc3)ccc2S(=O)(=O)N([C@@H](C)CO)C[C@H]1C	-49
CN1CCN(C/C(=C2/N=C(c3ccccc3)OC2=O)N(C)C)CC1	-51
CCN=C(N/N=C/c1ccc([N+](=O)[O-])cc1)SC	59*
CC1=C(C(N)=O)C(c2ccccc2)n2nc(-c3ccncc3)nc2N1 (stereo not drawn)	60*
C[C@H]1CN([C@@H](C)CO)C(=O)c2cc(C#Cc3ccccc3)cnc2O[C@@H]1CN(C)C(=O)c1ccccc1F	-46
CC(C)CC(NC(=O)c1ccc(Cl)cc1)C(=O)OCC(=O)c1ccc2c(c1)NC(=O)CO2 (stereo not drawn)	-57
COc1ccccc1NC(=O)CCC(=O)Nc1ccccc1OC	54*
Cc1cc(C)n(C(=O)c2ccc([N+](=O)[O-])cc2N)n1	-44
O=c1cc(CSc2ccccn2)[nH]c(=O)[nH]1	-44
COc1ccc(CCn2c(-c3ccc(OC)cc3)nc3c(c(=O)c4ccccc4n3C)c2=O)cc1	109*
O=C(CN1CCC(N2CCCCC2)CC1)N1CCCc2ccccc21	82*
COc1ccc(-c2cc(-c3ccccc3)c(C#N)c(S(C)=O)n2)cc1 (stereo not drawn)	-85
COc1ccccc1CNS(=O)(=O)c1cc(C)ccc1OC	-43
CCOc1cc(C)c(S(=O)(=O)N2CCCC2)cc1C	61*
COc1ccc(C(=O)NCCCSC)cc1OC1CCN(C(C)C)CC1	-44
O=C(O)c1ccc(N=Nc2c(O)[nH]c3ccccc23)cc1	-49
Cc1ccccc1C(=O)Nc1ccc(C(=O)O)cc1NC(=O)c1ccccc1C	-41
COc1ccc(OCCCC(=O)OCC(=O)Nc2c(C)nn(-c3ccccc3)c2C)cc1	-85
COCCCNC(=O)c1ccc(CSCc2ccc(C)cc2)o1	-46
CC(C)NC(=O)N(C)C[C@H]1OCCCC[C@@H](C)Oc2ccc(NC(=O)Cc3ccccc3)cc2C(=O)N([C@@H](C)CO)C[C@H]1C	-55
Cc1cc(C(=O)OCC(=O)N(C)c2ccccc2)ccc1[N+](=O)[O-]	-52
c1ccc(CNc2ncnc3nc[nH]c23)cc1	-45
SMILES	PGC1a Ac signal
Cc1cccc(C)c1NC(=O)CS(=O)CC(=O)Nc1ccc(F)cc1F (stereo not drawn)	57*
C[C@@H]1CN([C@@H](C)CO)C(=O)c2cc(C#CCN(C)C)cnc2O[C@H]1CN(C)Cc1ccc(F)cc1	-48
Cc1ccccc1CS(=O)(=O)c1nnc([C@H](CC(C)C)NC(=O)OC(C)(C)C)o1	74*
CCCN(CCC)CCNC(=O)c1cc2c(=O)n(CC)c3ccccc3c2s1	-43
C[C@@H]1CN([C@H](C)CO)C(=O)c2cc(NC(=O)Cc3cn(C)c4ccccc34)ccc2O[C@@H]1CN(C)C(=O)Nc1ccccc1	-108
Cc1ccc(-c2nnc(Nc3ccccc3)c3ccccc23)cc1S(=O)(=O)NCC1CCCO1 (stereo not drawn)	120*
Cc1cccc(C)c1OC1(c2ccccc2)OC(=O)c2ccccc21 (stereo not drawn)	72*
Cc1cc(C)c(C(=O)/C=C/c2ccc(C(C)C)cc2)c(=O)[nH]1	-64
O=C1CC(Sc2nnc(-c3ccccc3O)o2)C(=O)N1c1ccccc1 (stereo not drawn)	86*
COc1ccc(OC)c(/C=N/NC(=O)c2[nH]ncc2Br)c1	-44
Nc1c(C(=O)Nc2ccccc2)sc2ncc([N+](=O)[O-])cc12	84*
COc1ccccc1C#Cc1ccc2c(c1)O[C@@H](CN(C)Cc1cccnc1)[C@H](C)CN([C@H](C)CO)S2(=O)=O	-43
O=C(Nc1nc2ccsc2c(=O)s1)C1CCC1	-65
CCOC(=O)C1=C[C@@H](C(C)(C)C)N(S(=O)(=O)c2ccc(C)cc2)[C@H]1c1cccc2ccccc12	100*
O=C(Nc1ccc([N+](=O)[O-])cn1)c1ccc(Br)o1	-43
NC(Cc1ccccc1)c1csc(NC(=O)Nc2ccccc2Oc2ccccc2)n1 (stereo not drawn)	71*
Cc1ccc(NC(=O)C2C(c3ccccc3)C2(Cl)Cl)c(C)c1 (stereo not drawn)	-71
COc1cc(-c2cnc3c(NC=O)cc(-c4ccccc4Cl)cn23)cc(OC)c1OC	102*
CS(=O)(=O)N1CCCC(C(=O)NCc2ccccn2)C1 (stereo not drawn)	-47
Cn1ncc2c(O/N=C(\N)c3ccc(C(F)(F)F)cc3)ncnc21	-44
COc1cc(C(=O)O)ccc1Cl	-48
O=C(Cc1ccccn1)N[C@@H]1CC[C@@H](CCn2cc(-c3ccccc3)nn2)O[C@H]1CO	133*
O=C(Nc1cc(C(F)(F)F)ccc1N1CCOCC1)c1ccccc1	63*
COc1cc(CN2CC3(CCN(S(=O)(=O)c4cccs4)CC3)c3c(n(C)c4cc(OC)ccc34)[C@H]2CO)cc(OC)c1	63*
CO[C@H]1CN(C)C(=O)c2cc(NC(=O)NC(C)C)ccc2OC[C@H](C)N(Cc2ccc(-c3ccccn3)cc2)C[C@@H]1C	-62
SMILES	PGC1a Ac signal
OCCN(Cc1ccccc1)CC1CCCCC1	-57
CC1(Cc2ccc(Cl)s2)C(=O)Nc2c(Cl)ccc(Cl)c21 (stereo not drawn)	65*
COc1ccc(OCCc2nnc(N)s2)cc1	-43
C/C=C/Cn1c(SCc2ccc(Cl)cc2)nc2c1c(=O)[nH]c(=O)n2C	-50
CC(=O)Nc1cccc(OCC(=O)Nc2ccccc2)c1	51*
CCCOc1ccc2c(c1)C(=NN=C(N)N)c1cc(OCCC)ccc1-2	75*
CCC(=O)Nc1ccc2c(c1)OC[C@@H](C)N(C(=O)c1cnccn1)C[C@H](C)[C@H](OC)CN(C)C2=O	-59
O=C(NCCN1CCOCC1)c1ccc(=O)oc1	52*
CC/C(=C(\c1ccccc1)c1ccc(OCCN(C)C)cc1)c1ccccc1	124*
CCS(=O)(=O)N[C@H]1C=C[C@H](CC(=O)N2CCCCC2)O[C@H]1CO	-43
Cc1nc(NCCc2ccccc2)c2nnn(Cc3ccccc3Cl)c2n1	-42
CCOc1ccc(S(=O)(=O)/N=C(/Nc2ccc(C(C)=O)cc2)c2ccccc2)cc1	66*
C[C@@H]1CN([C@@H](C)CO)C(=O)CCCn2nncc2CO[C@H]1CN(C)CC1CCCCC1	-52
Cc1cc(OCC(=O)O/N=C(\N)c2ccccc2)cc(C)c1Cl	-59
CCCCCCCCCSc1n[nH]c(N)n1	-25
O=S(=O)(C/C(=C/CO)S(=O)(=O)c1ccccc1)c1ccccc1	112*
COc1ccc(-c2cn[nH]c2-c2ccc(O)cc2O)cc1	-42

Screens: PubChem, Broad Institute
